Hits are enriched below; roughly 3% of the tested compounds scored in any of these assays.
PLCb3 inh: blocks human PLC-beta3 enzyme activity | Q01970 | Purified PLC-beta3, fluorogenic substrate, fluorescence | inhibition, % at 12.2 µM | hit rate 0.18% among 370,000 | AID 720704; in the data active = inhibition above about 11%
PLC-gamma1 inh: blocks human PLC-gamma1 enzyme activity; AID 720700; P19174; purified PLC-gamma1, fluorogenic substrate, fluorescence; inhibition, % at 12.2 µM; hit rate 0.84% among 370,000; in the data active = inhibition above about 9.5%
CendR NRP1 mod: NRP-1/CendR interaction modulation; AID 602438; FAM-RPARPAR peptide binding to NRP-1, fluorescence polarization; O14786; inhibition, % at 25 µM; hit rate 0.85% among 360,000;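 active = inhibition or corrected inhibition above about 18%, plus a signal ratio from 0.5 to 1.5, limit read from the data, passing the limit was not always enough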
Tn6 DDE FP: disrupts Tn6 cyclic peptide binding to fibrin D-Dimer-E complex; P02675; Fibrin DD(E) TRITC-Tn6 fluorescence polarization displacement; inhibition, % at 8.3 µM; hit rate 0.21% among 370,000;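 active = inhibition above a per-campaign cutoff: mean of compounds within control limits plus 3 SD, cut at about 15% in these data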
proKLK7 act: activates the human kallikrein-7 zymogen; AID 652039; hit rate 0.9% among 370,000; activation, % at 7 µM; purified proKLK7, EDANS-DABCYL substrate fluorescence; 100% is mature enzyme control, 0% vehicle;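 active = activation above the mean of all tested compounds plus 3 SD, computed per campaign excluding outliers beyond control limits, cut at about 13% in these data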
Tn7 DDE FP: DD(E)-Tn7 binding inhibition, primary FP screen. AID 720508. P02675. hit rate 0.13% among 370,000. FP displacement of FITC-Tn7 peptide from fibrin DD(E); 0% = median of compound wells per plate. inhibition, % at 8.3 µM;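 active = inhibition above the mean of compounds falling within the control limits plus 3 SD of them, cut at about 14% in these data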
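assay system = human clot-derived fibrin DD(E) complex | quantity = Fibrin-DD(E) at 2 µM final | timing = 10 min preincubation, 3 h with tracer, room temperature | signal = fluorescence polarization | measure = percent inhibition | benchmarks = high control wells with 10 µM unlabelled Aha-Tn7 peptide (full inhibition) | replicates = singlicate testing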
KLK7 act conf: confirmation of human kallikrein-7 zymogen activators; activation, % at 7 µM; AID 686949; purified proKLK7, EDANS-DABCYL substrate fluorescence; scaled: vehicle 0, mature enzyme 100; hit rate 68% among 3,200; shares compounds with proKLK7 act;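 active = activation, as change over the incubation, above the mean of all tested compounds plus 3 SD, cut at about 13% in these data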
EDANS-DABCYL int: fluorescence interference counter-screen for KLK7 activators. shares compounds with proKLK7 act. EDANS-DABCYL substrate fluorescence interference, no enzyme, 4 h; solvent 0%, active enzyme control 100%. activation, % at 7 µM. hit rate 80% among 3,200;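 active = activation above the all-compound mean plus 3 SD, ignoring values outside control-based bounds, cut at about 4.8% in these data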;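 note: value is the 4 h activation minus the activation read at time zero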
EDANS interf: optically interferes with EDANS-DABCYL fluorescence, kallikrein-7 activator counter-screen. shares compounds with proKLK7 act. EDANS-DABCYL peptide fluorescence interference, no enzyme. EC50, µM. hit rate 20% among 250. AID 720493;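 active = compounds that raise the fluorescence signal in this interference counterscreen, with EC50 at or below 10 µM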;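 note: intact quenched peptide substrate alone read at 355 nm excitation and 520 nm emission; signal is fluorescence gain from T0 to T4 after four hours at room temperature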
Of the large screens only hits and unclear results are named; the others gave an inactive call (follow-up assays come after a bar, where shown).

COc1cc2c(cc1OC)CN(Cc1cc(=O)oc3cc(C)c(Cl)cc13)CC2	proKLK7 act 14.7 | KLK7 act conf inactive | EDANS-DABCYL int inactive
Cc1cc(=O)oc2c(CN3CCN(CCO)CC3)c(O)ccc12	proKLK7 act 120 | KLK7 act conf 65 | EDANS-DABCYL int 69
Cc1cc(C(=O)O)c(C)o1	none (no result: CendR NRP1 mod)
COCCNc1oc(/C=C/c2ccccc2)nc1C#N	proKLK7 act 106 | KLK7 act conf 71 | EDANS-DABCYL int 76
COC(=O)[C@]12C[C@H](CC(=O)NCc3cccs3)C(=O)N(CCc3ccc(OC)c(OC)c3)C1=C[C@H](C1CCCC1)O[C@@H]2C	none (no result: CendR NRP1 mod)
COC(=O)[C@]12C[C@H](CC(=O)N3CCSCC3)C(=O)N(Cc3ccco3)C1=C[C@H](C(C)(C)C)O[C@@H]2C	none (no result: CendR NRP1 mod)
COc1ccc(-c2c(C)c3ccc(O)cc3oc2=O)cc1	proKLK7 act 82.4 | KLK7 act conf 72.6 | EDANS-DABCYL int 83.0
O=c1c2cc3cc(Cl)ccc3nc2ncn1N1CCCCC1	none (no result: CendR NRP1 mod)
CCN1CCCCC(NC(=O)c2ccc(C)cc2)C1=O (configuration not stated)	none (no result: CendR NRP1 mod)
Cc1c(C)c2c(OCC(=O)N[C@@H](C)C(=O)O)cc3c(c2oc1=O)CCC(C)(C)O3	proKLK7 act 30.7 | KLK7 act conf 72.0 | EDANS-DABCYL int 68.6
Cc1ccc(Cl)cc1NC(=O)C1CCCCC1C(=O)O (configuration not stated)	proKLK7 act 14.7 | KLK7 act conf inactive | EDANS-DABCYL int inactive
N#Cc1nc(/C=C/c2ccccc2)oc1NCCCN1CCOCC1	proKLK7 act 32 | KLK7 act conf 75 | EDANS-DABCYL int 71
Cc1ccc(-n2c(SCC(=O)Nc3ccccc3-c3ccccc3)nnc2-c2cccs2)cc1	none (no result: CendR NRP1 mod)
O=C(CSc1nnc(-c2cccs2)n1Cc1ccco1)Nc1ccc(OCc2ccccc2)cc1	none (no result: CendR NRP1 mod)
Nc1nc(N)c2nc(-c3ccccc3)c(N)nc2n1	proKLK7 act 59.8 | KLK7 act conf 67.0 | EDANS-DABCYL int 73.7
CNNC(=S)Nc1cccc(C(F)(F)F)c1	none
O=C1C2C(C(=O)N1/N=C/c1cc([N+](=O)[O-])ccc1O)C1C=CC2C12CC2 (configuration not stated)	none
COc1cc2c(cc1OC)CN(CC(O)c1ccccc1)CC2 (configuration not stated)	proKLK7 act 96 | KLK7 act conf 56 | EDANS-DABCYL int 74
COc1cc(/C=C2\SC(=O)NC2=O)ccc1Oc1ccc([N+](=O)[O-])cc1[N+](=O)[O-]	none
COc1ccc(-c2cc(=O)c3cc(O)ccc3o2)cc1	none
O=C(Nc1cc(S(=O)(=O)N2CCOCC2)ccc1N1CCCC1)c1cc2c(s1)CCCC2	none (no result: CendR NRP1 mod, proKLK7 act)
Cc1cccc(NC(=S)N/N=C/c2cccc([N+](=O)[O-])c2)c1	none (no result: PLCb3 inh, PLC-gamma1 inh, Tn6 DDE FP, proKLK7 act, Tn7 DDE FP)
N#Cc1nc(-c2cccs2)oc1NCCCN1CCOCC1	proKLK7 act 42 | KLK7 act conf 78 | EDANS-DABCYL int 78
Cc1c(C)c2c(OCC(=O)NCC(C)C)cc3c(c2oc1=O)CCC(C)(C)O3	none
